Measurements: ChEMBL document CHEMBL3352644, “Selenadiazole derivatives as potent thioredoxin reductase inhibitors that enhance the radiosensitivity of cancer cells” (Eur J Med Chem, 2014)
Calls of active or inactive are those of the source.

How the values were obtained:
A-375 [1] = assay: Induction of cell shrinkage in human A375 cells pre-treated with 20 uM p38 inhibitor […] for 1 hr followed by 8 ug/mL compound exposure for 18 hrs by microscopy; format: functional, cell-based
In short: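 A375 cells pretreated 1 h with […] JNK inhibitor SP600125 or p38 inhibitor SB203580, then given […] compound for 18 h. Morphology imaged.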

A-375 [2] = assay: Reduction in Bcl-2 expression in human A375 cells at 4 ug/mL incubated for 18 hrs by Western blotting method; format: functional, cell-based
In short: (§1)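 A375 cells given […] for 6 h, then 0 or 8 Gy X-ray at 1.5 Gy/min and 12 h further culture. Lysis in ice-cold RIPA, pH 7.4, with protease and phosphatase inhibitors; protein by BCA. […] protein per lane on SDS-PAGE, transferred to nitrocellulose. Blocked in 5% milk/TBST. Primary 1:1000, 10 h, 4 °C; HRP secondary 1:2000, 1.5 h.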

A-375 [3] = assay: Induction of ROS generation in human A375 cells at 4 ug/mL incubated for 6 hrs followed by irradiation with 8 Gy X-ray at 37 degC for 12 hrs by DCF and DHE dye based fluorescence assay; format: functional, cell-based
In short: (§2)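 A375 cells (4 × 10⁴/well) cultured 24 h, then treated 6 h at 8 or 16 µg/ml or at 2 or 4 µg/ml, and given 0 or 8 Gy X-ray. Loaded with H₂DCF or DHE for 30 min at 37 °C in the dark. Fluorescence read at 485/535 nm (DCF) or 480/610 nm (DHE); % of control.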

A-375 [4] = assay: Induction of cell cycle arrest in human A375 cells assessed as accumulation at G2/M phase at 4 ug/mL incubated for 18 hrs by propidium iodide staining based flow cytometry (reference value: 13.9%); format: functional
In short: (§3)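 A375 cells treated at 10 or 4 µg/ml for 6 h, given 0 or 8 Gy X-ray, then 12 h more. Trypsinized, washed in PBS, fixed overnight in ice-cold 75% ethanol at −20 °C. Stained with propidium iodide, 30 min at 37 °C in the dark; DNA content and sub-G1 population read by flow cytometry.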

A-375 [5] = assay: Induction of apoptosis in human A375 cells assessed as caspase 3 activation at 2 ug/mL incubated for 18 hrs by Western blotting method; format: functional, cell-based
In short: (§4)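 A375 cells treated with 2 µg/ml alone or with 8 Gy X-ray (6 h pretreatment, then 12 h; 18 h total). RIPA lysates (50 µg protein) run on SDS-PAGE and immunoblotted for caspases and PARP cleavage. Reprobed for β-actin as loading control.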

A-375 [6] = assay: Induction of apoptosis in human A375 cells assessed as caspase 9 activation at 2 ug/mL incubated for 18 hrs by Western blotting method; format: functional, cell-based; in short: as §4
A-375 [7] = assay: Induction of apoptosis in human A375 cells assessed as caspase 9 activation at 2 ug/mL incubated for 6 hrs followed by irradiation with 8 Gy X-ray at 37 degC for 12 hrs by Western blotting method; format: functional, cell-based; in short: as §4
[8] = target: c-Jun N-terminal kinase, JNK (Homo sapiens) (UniProt P45983+P53779+P45984); assay: Induction of JNK phosphorylation in human A375 cells at 4 ug/mL incubated for 18 hrs by Western blotting method; format: cell-based; settings: A-375
In short: (§5)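 A375 cells pretreated 6 h with compound at 4 µg/ml, given 0 or 8 Gy X-ray, then incubated 12 h more. Lysed in RIPA buffer, pH 7.4, with protease and phosphatase inhibitors; 50 µg protein run on SDS-PAGE and blotted to nitrocellulose. Blocked in 5% milk; primary antibodies 1:1000, 10 h at 4 °C; HRP secondary 1:2000.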

A-375 [9] = assay: Induction of ROS generation in human A375 cells at 2 ug/mL incubated for 6 hrs followed by irradiation with 8 Gy X-ray at 37 degC for 12 hrs by DCF and DHE dye based fluorescence assay; format: functional, cell-based; in short: as §2
A-375 [10] = assay: Cytotoxicity against human A375 cells pre-treated with 20 uM p38 inhibitor […] for 1 hr followed by 8 ug/mL compound exposure for 18 hrs by MTT assay; format: functional, cell-based
In short: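 A375 cells pretreated 1 h with 20 µM SP600125 (JNK) or SB203580 (p38), then exposed to compound at 8 µg/ml for 18 h. Viability by MTT (formazan in DMSO, 570 nm), expressed as % of control.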

A-375 [11] = assay: Induction of cell cycle arrest in human A375 cells assessed as accumulation at G2/M phase at 4 ug/mL incubated for 6 hrs followed by irradiation with 8 Gy X-ray at 37 degC for 12 hrs by propidium iodide staining based flow cytometry (reference value: 47.2%); format: functional; in short: as §3
A-375 [12] = assay: Increase in Bid cleavage in human A375 cells at 4 ug/mL incubated for 18 hrs by Western blotting method; format: functional, cell-based; in short: as §5
A-375 [13] = assay: Reduction in Trx expression in human A375 cells at 2 ug/mL incubated for 6 hrs followed by irradiation with 8 Gy X-ray at 37 degC for 12 hrs by Western blotting method; format: functional, cell-based
A-375 [14] = assay: Reduction in Bid expression in human A375 cells at 4 ug/mL incubated for 6 hrs followed by irradiation with 8 Gy X-ray at 37 degC for 12 hrs by Western blotting method; format: functional, cell-based; in short: as §1
[15] = target: Thioredoxin reductase (Homo sapiens) (UniProt Q16881+Q9NNW7+Q86VQ6); assay: Inhibition of TrxR antioxidant enzyme activity in human A375 cells at 2 ug/mL incubated for 6 hrs followed by irradiation with 8 Gy X-ray at 37 degC for 12 hrs by insulin reduction assay; format: cell-based; settings: A-375
A-375 [16] = assay: Induction of cell cycle arrest in human A375 cells assessed as accumulation at S phase at 4 ug/mL incubated for 18 hrs by propidium iodide staining based flow cytometry (reference value: 37.2%); format: functional; in short: as §3
A-375 [17] = assay: Induction of apoptosis in human A375 cells assessed as caspase 8 activation at 2 ug/mL incubated for 18 hrs by Western blotting method; format: functional, cell-based; in short: as §4
Homo sapiens = species on record: Homo sapiens; assay: Binding affinity to PMB-AGUVGAGLIK TrxR model peptide (unknown origin) at peptide to compound molar ratio of 1:1 at 37 degC for 18 hrs by MALDI-TOF-MS/MS assay
In short: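 Pre-reduced TrxR model peptide PMB-Ala-Gly-Sec-Val-Gly-Ala-Gly-Leu-Ile-Lys incubated with compound at 1:1 molar ratio, 37 °C, 18 h; adducts examined by MALDI-TOF MS, looking for compound-derived mass shifts and fragment peaks.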

A-375 [18] = assay: Induction of apoptosis in human A375 cells assessed as caspase 8 activation at 2 ug/mL incubated for 6 hrs followed by irradiation with 8 Gy X-ray at 37 degC for 12 hrs by fluorometric assay; format: functional, cell-based
In short: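 Cells seeded at 1 × 10⁶ per 10 cm dish and treated with 2 µg/ml alone or with 8 Gy X-ray for 18 h total. RIPA lysates clarified by spinning at 12,000 rpm for 5 min; 80 µg protein given Ac-DEVD-AMC (caspase-3), Ac-IETD-AMC (caspase-8) or Ac-LEHD-AMC (caspase-9). Incubated 2 h at 37 °C in the dark; fluorescence at 380/440 nm.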

A-375 [19] = assay: Induction of apoptosis in human A375 cells assessed as caspase 8 activation at 2 ug/mL incubated for 6 hrs followed by irradiation with 8 Gy X-ray at 37 degC for 12 hrs by Western blotting method; format: functional, cell-based; in short: as §4

COc1cc(-c2nc3cc(-c4ccc5n[se]nc5c4)ccc3[nH]2)cc(OC)c1OC
44.4%: Activity (A-375 [4])
34%: Activity (A-375 [16])
active: Activity (A-375 [2]) | Activity (A-375 [3]) | Activity (A-375 [5]) | Activity (A-375 [6]) | Activity (A-375 [7]) | Activity [8] | Activity (A-375 [9]) | Activity (A-375 [12]) | Activity (A-375 [13]) | Activity (A-375 [14]) | inhibition [15] | Activity (A-375 [17]) | Activity (Homo sapiens) | Activity (A-375 [18]) | Activity (A-375 [19])
22.1%: Activity (A-375 [11])
inactive: Activity (A-375 [1]) | Activity (A-375 [10])
